Rows were chosen to be rich in hits. Some 3.2% of all compounds tested hit in one or more screens of this group.
MEKK3 PB1 HTS: modulators of MEKK3-MEK5 PB1 binding, primary screen, biochemical, wildtype MEKK3, multiplex bead flow cytometry, Alexa488-MEK5 | binding response (% of control), % at 10 µM | 290,000 tested, 1.4% active | AID 1529, 2009 | bead-based flow cytometry, Alexa488-MEK5 binding to MEKK3; actives lie on both sides; 0 = blocked by unlabeled MEK5, 100 = vehicle;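 active = binding response more than 3 SD above or below the average of its plate-row segment, actives on both sides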;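 note: Alexa488 bead fluorescence after subtracting the streptavidin-only scavenger bead signal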
MEKK2 mut-MEK5: MEK5 binding signal on mutant MEKK2 PB1, primary screen, biochemical, multiplex bead flow cytometry, Alexa488-MEK5; Alexa488-MEK5 binding to MEKK2 mutant; percent response, % at 10 µM; 290,000 tested, 0.35% active; in the data active = percent response above about 24%, passing the limit was not always enough
Apaf-1 inh: inhibitors of human Apaf-1 apoptosome, primary screen, biochemical, DEVD-Rh110 fluorescence, uHTS; 330,000 tested, 0.71% active; reconstituted apoptosome caspase-3 activity; AID 489030, 2010; inhibition, % at 20 µM; active = inhibition of at least 40% at 20 µM;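 note: plate controls were DMSO wells for no effect and DEVD-CHO caspase inhibitor wells for full effect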
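Medium: Hepes buffer, pH 7.5 / System: biochemical Apaf-1 apoptosome reconstitution / Measured by: Rh110 fluorescence, excitation 480 nm, emission 540 nm / Times: compound with Apaf-1, dATP, procaspase-3 30 min, then 50 min reaction, room temperature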
MEKK2wt PB1 HTS: modulators of MEK5 binding to wildtype MEKK2, primary screen, biochemical, multiplex bead flow cytometry, Alexa488-MEK5 | Mitogen-activated protein kinase kinase kinase 2 (Homo sapiens), Q9Y2U5 | Alexa488-MEK5 binding to MEKK2 WT; actives lie on both sides | binding response (% of control), % at 10 µM | 290,000 tested, 1.1% active; in the data active = binding response below about 67% or above about 130%
UBC13 polyUb: UBC13 polyubiquitin chain formation inhibitors, primary screen, biochemical, TR-FRET, uHTS. 330,000 tested, 0.47% active. AID 485273, 2010. inhibition, % at 20 µM; in the data active = inhibition above about 45%, passing the limit was not always enough
DSG3 Ab inh: inhibitors of pemphigus antibody binding to DSG3, primary screen, biochemical, bead-based, flow cytometry, scFv-GFP. Desmoglein-3 (Homo sapiens), P32926. DSG3-coupled beads, scFv-anti-DSG3-GFP binding; stronger effect = lower value. binding (percent of control), % at 10 µM. 310,000 tested, 0.48% active;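 active = binding more than 3 SD below its plate's average and above zero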;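 note: hits lower antibody fragment binding to DSG3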
Target sequence (P32926 whole entry, looked up, the tested form may be a part): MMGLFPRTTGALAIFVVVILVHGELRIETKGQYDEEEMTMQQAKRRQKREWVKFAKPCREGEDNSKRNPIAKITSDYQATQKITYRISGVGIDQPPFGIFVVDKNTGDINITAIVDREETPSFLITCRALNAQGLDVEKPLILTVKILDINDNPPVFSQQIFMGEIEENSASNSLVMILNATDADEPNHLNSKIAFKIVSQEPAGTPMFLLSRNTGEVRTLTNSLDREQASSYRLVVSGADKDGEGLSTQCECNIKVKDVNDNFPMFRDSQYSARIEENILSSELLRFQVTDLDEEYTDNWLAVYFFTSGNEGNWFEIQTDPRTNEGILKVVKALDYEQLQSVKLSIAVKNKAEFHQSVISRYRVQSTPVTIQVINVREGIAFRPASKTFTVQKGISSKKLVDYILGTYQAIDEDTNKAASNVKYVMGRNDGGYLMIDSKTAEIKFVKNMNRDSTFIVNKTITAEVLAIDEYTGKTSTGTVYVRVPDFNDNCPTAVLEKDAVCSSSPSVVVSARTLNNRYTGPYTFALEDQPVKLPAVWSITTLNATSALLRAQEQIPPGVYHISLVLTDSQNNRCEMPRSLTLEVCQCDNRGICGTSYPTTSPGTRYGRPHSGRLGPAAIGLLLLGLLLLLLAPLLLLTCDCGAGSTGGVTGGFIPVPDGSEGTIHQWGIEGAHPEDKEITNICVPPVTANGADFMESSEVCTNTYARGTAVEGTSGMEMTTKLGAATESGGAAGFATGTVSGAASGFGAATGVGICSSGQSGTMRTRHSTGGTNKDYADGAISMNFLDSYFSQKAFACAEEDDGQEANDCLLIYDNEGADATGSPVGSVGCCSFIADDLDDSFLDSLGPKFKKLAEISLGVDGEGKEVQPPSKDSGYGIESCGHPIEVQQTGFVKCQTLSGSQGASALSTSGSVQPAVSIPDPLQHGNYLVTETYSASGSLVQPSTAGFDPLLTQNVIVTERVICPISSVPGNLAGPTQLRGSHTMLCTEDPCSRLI
Apaf-1 inh conf: Apaf-1 inhibitors, single-dose retest, confirmation, biochemical, fluorescence, DEVD-Rh110, 20 µM; shares compounds with Apaf-1 inh; reconstituted apoptosome, caspase-3 DEVD-Rh110 fluorescence; inhibition, % at 20 µM; 1,800 tested, 25% active; AID 504614, 2011;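 active = mean inhibition of at least 40% at 20 µM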;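 note: plate controls were DMSO wells for no effect and DEVD-CHO caspase inhibitor control wells for full effect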
Rh110 quench: Rh110 fluorescence interference by putative Apaf-1 inhibitors, confirmation, artefact control for Apaf-1 inhibitor project, biochemical, 20 µM. shares compounds with Apaf-1 inh. quenched caspase reaction. activation (fluorescence interference), % at 20 µM. 1,800 tested, under 10 active. AID 504615, 2011;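 active = signal rise of 40% or more at 20 µM, treated as a fluorescence artifact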
Fluor interf inh: fluorescence interference of Apaf-1 inhibitor hits, dose response, artefact control for Apaf-1 inhibitor project; shares compounds with Apaf-1 inh; fluorescence interference counterscreen, Apaf-1 assay format; IC50, µM; 460 tested, under 10 active; AID 588538, 2011; call rule not given here
* hit, by the source's call; · = not tested or not shown.

SMILES	MEKK3 PB1 HTS	MEKK2 mut-MEK5	Apaf-1 inh	MEKK2wt PB1 HTS	UBC13 polyUb	DSG3 Ab inh	Apaf-1 inh conf	Rh110 quench	others
C/C(Cl)=C\Cn1c(O)c(N=NC(N)=S)c2cc(Br)ccc21	99	-8	10	85	-7	96	·	·
COc1ccc(-n2nc3ccc(N)cc3n2)cc1Cl	107	3	95*	99	-9	119	55*	9	Fluor interf inh=>100
CCN1CCN(c2ccc(S(=O)(=O)N3CCCCC3)cc2NC(=O)/C=C/c2ccc(OC(F)F)cc2)CC1	·	·	52*	·	15	102	9	4
Cc1ccc(S(=O)(=O)CCC(=O)OCC(=O)NC(C)c2ccc(F)cc2)cc1 (stereo unspecified)	·	·	-1	·	8	·	·	·
Cn1c(=O)c2c(ncn2CC(=O)OCC(=O)c2ccc(Br)cc2)n(C)c1=O	·	·	·	·	·	96	·	·
CCN(CC)CCCN(C(=O)c1ccco1)c1nc(-c2ccc(C)cc2)cs1	105	-1	-6	135	9	·	·	·
Cc1cccc(C(=O)NC2C(=O)NNC2c2ccc(Cl)cc2)c1 (stereo unspecified)	106	-48	54*	100	-32	86	23	9
NC(=O)C1CC(=O)N(c2ccc(OCc3ccc(Cl)c(Cl)c3)cc2)C1 (stereo unspecified)	·	·	·	·	·	100	·	·
Cc1cc(C(=O)CCC(=O)N(C)CC2COc3ccccc3O2)c(C)s1 (stereo unspecified)	·	·	·	·	·	107	·	·
COc1ccc(NC(=O)CN2C(=O)C3CC=CCC3C2=O)cc1Cl (stereo unspecified)	·	·	·	·	·	100	·	·
Nc1nc(O)c(N=Nc2ccc(S(N)(=O)=O)cc2)c(=O)[nH]1	104	6	-10	103	-15	·	·	·
CCN(CC(=O)Nc1c(F)cccc1F)C(=O)CNC(=O)c1ccc2c(c1)OCO2	102	9	53*	107	18	82	31	2
COc1ccc(C(CC(=O)N2CCCC2)c2c(O)cc(OC)cc2OC)cc1 (stereo unspecified)	95	1	16	97	-2	·	·	·
Cc1coc2c1C(=O)C(=O)c1c-2ccc2c1CCCC2(C)C	96	0	77*	99	-81	98	59*	10	Fluor interf inh=>100
COC(=O)c1c(NC(=O)CN2CCN(C(=O)c3ccco3)CC2)c2cc(C)ccc2n1C	101	-2	6	93	-14	101	·	·
Cc1c(Cl)cccc1N1C(=O)CC(Sc2ccccc2N)C1=O (stereo unspecified)	·	·	·	·	·	109	·	·
COc1ccc(NCc2n[nH]c(=O)c3ccccc23)cc1	97	-2	15	97	-17	104	·	·
O=C(C[C@H]1C[C@H](C(=O)N2CCOCC2)[C@@]2(CCC3CCCC3)c3[nH]c4cc(-c5ccco5)ccc4c3CCN2C1=O)NCCCn1ccnc1	·	·	62*	·	·	97	32	8
Cc1ccc(NC(=S)Nc2cccc3cnccc23)cc1C	94	-2	53*	94	-48	107	23	11
O=C(COC(=O)/C=C/c1cccc(F)c1)Nc1ccccc1-c1ccccc1	92	-2	12	91	6	·	·	·
CCOC(=O)C1CCCN(C2=C(NS(=O)(=O)c3ccc(Br)cc3)C(=O)c3ccccc3C2=O)C1 (stereo unspecified)	105	-1	67*	93	-84	103	48*	21
CCOc1cc(NCc2ccccc2)c2ncn(C(C)C)c2c1	·	·	42*	·	20	104	54*	7	Fluor interf inh=>100
CCC1CCCCN1CCCNC(=O)c1ccc(N2CCCC2=O)cc1 (stereo unspecified)	98	-5	-10	99	0	95	·	·
C/C(=C\C(=O)c1ccc(Cl)cc1)Nc1ccc(N2CCOCC2)cc1	·	·	-1	·	-18	101	·	·
COc1ccc(CC(=O)N(Cc2ccccc2)c2ccc(C)cc2)cc1S(=O)(=O)N1CCOCC1	·	·	43*	·	28	108	43*	6	Fluor interf inh=>100
SMILES	MEKK3 PB1 HTS	MEKK2 mut-MEK5	Apaf-1 inh	MEKK2wt PB1 HTS	UBC13 polyUb	DSG3 Ab inh	Apaf-1 inh conf	Rh110 quench	others
COc1ccccc1NC(=O)N(C)C[C@H]1Oc2ncc(C#CCN(C)C)cc2C(=O)N([C@H](C)CO)C[C@H]1C	·	·	·	·	·	106	·	·
CC(C)Oc1ccc2ccccc2c1CNC[C@H]1O[C@@H](n2cnc(C(N)=O)n2)[C@H](O)[C@@H]1O	·	·	·	·	·	99	·	·
COc1ccc(Nc2ccc(Nc3ccc(OC)cc3)nn2)cc1	112	5	6	114	4	99	·	·
COc1ccc(Cn2c(N)c(C#N)c3nc4ccccc4nc32)cc1	·	·	50*	·	-19	100	12	0
COc1ccc2nc3cccc(OC)c3nc2c1	57	-13	97*	70	-55	98	27	1
OCC1(Cc2cccc(C(F)(F)F)c2)CCN(Cc2cc3ccccc3o2)CC1	106	8	27	122	19	99	·	·
COc1ccc(NCc2cc3cc(OC)ccc3[nH]c2=O)cc1	98	-1	47*	96	-34	102	62*	6	Fluor interf inh=>100
Cc1nc(SCC(=O)NCCc2ccccc2)n[nH]1	·	·	1	·	-1	94	·	·
COc1ccc(C(=O)Nc2ccc(NC(=O)c3cccs3)c(OC)c2)cc1Cl	101	-9	-8	93	3	·	·	·
O=C(NNCc1ccc(O)cc1)c1ccccc1Cl	99	0	-11	100	1	89	·	·

High-throughput results as filed in PubChem BioAssay.
